Only some compounds are listed: those with a hit (about 5.2% of all), similar ones and a draw of the others.
EBNA-1 inhibitor – blocks EBNA-1 binding to DNA; 0.34% of 300,000 active; EBNA-1 DNA binding, fluorescence polarization; inhibition, % at 14.8 µM; in the data active = inhibition above about 28%
HCV NS3 hel inh – HCV NS3 helicase inhibition. inhibition, % at 10.9 µM. 0.56% of 290,000 active. AID 1800. NS3 helicase DNA unwinding, Cy5 molecular beacon fluorescence;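 active = inhibition above the mean of all tested compounds plus 3 SD, set per campaign, cut at about 35% in these data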;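 also: 0% = DMSO wells and 100% = thioflavine S control wells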
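Material: hepatitis C virus NS3 helicase domain fragment enzyme; measured by: Cy5 fluorescence, 0 and 60 min reads; control set: DMSO and thioflavine S; incubation: 60 min unwinding reaction at 25 °C after ATP addition; read-out basis: % inhibition from 60/0 min fluorescence ratio, DMSO 0%, thioflavine S 100%; repeats: singlicate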
ALR H2O2 inh – blocks human ALR sulfhydryl oxidase activity | P55789 | purified ALR, DTT oxidation, H2O2 HRP-luminol luminescence | inhibition, % (no concentration beside the values) | 3.8% of 290,000 active | AID 485317;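 active = mean replicate inhibition above about 79%, with every replicate also reaching it, limit read from the data; inconclusive = only one of the two criteria met; inactive = mean below limit and not every replicate reaching it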
Target sequence (P55789 whole entry, looked up): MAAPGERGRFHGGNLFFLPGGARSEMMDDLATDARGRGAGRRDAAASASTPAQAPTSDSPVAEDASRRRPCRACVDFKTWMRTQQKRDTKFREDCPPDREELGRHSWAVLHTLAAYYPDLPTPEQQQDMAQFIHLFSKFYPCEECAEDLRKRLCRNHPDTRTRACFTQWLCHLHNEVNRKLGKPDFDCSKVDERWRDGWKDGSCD
PfM18AAP inh-1 – blocks P. falciparum M18 aspartyl aminopeptidase; recombinant PfM18AAP, H-Glu-NHMec fluorogenic cleavage; inhibition, % at 7.35 µM; 1.2% of 290,000 active;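 active = inhibition above the campaign mean inhibition over all tested compounds plus 3 SD, cut at about 28% in these data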;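 also: 0% = plate median of test compound wells and 100% = 2 mM ZnCl2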
ZTA DNA inh – ZTA (EBV) inhibition in EBNA-1 counter-screen. P03206. ZTA-DNA binding, fluorescence polarization. inhibition, % at 11 µM. 0.15% of 320,000 active; in the data active = inhibition above about 33%
Target sequence (P03206 whole entry, looked up): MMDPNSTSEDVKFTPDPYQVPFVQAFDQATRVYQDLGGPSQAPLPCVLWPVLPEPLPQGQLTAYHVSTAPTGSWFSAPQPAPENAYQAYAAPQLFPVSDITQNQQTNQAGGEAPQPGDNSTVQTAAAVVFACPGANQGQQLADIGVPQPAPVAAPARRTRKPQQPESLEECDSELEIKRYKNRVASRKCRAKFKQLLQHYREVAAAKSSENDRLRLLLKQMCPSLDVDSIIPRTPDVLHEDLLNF
core dimer inh – blocks dimerization of HCV core protein | inhibition, % at 5 µM | TR-FRET GST/Flag-core106 dimerization, 1536-well | AID 1899 | 0.33% of 300,000 active;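 active = inhibition above the mean of all tested compounds plus 3 SD, set per screening campaign, cut at about 45% in these data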
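Assay system – GST-tagged and Flag-tagged HCV core protein residues 1-106 · Quantity – core106 proteins, GST 13.5 nM and Flag 17 nM · Benchmarks – unlabelled core106 and no-GST-core106 wells · Read-out basis – percent inhibition of core106 dimerization signal · Detection – time-resolved FRET, ex 340 nm, em 617 and 671 nm · Schedule – 4 h at 22.5 °C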
PfM18AAP inh-2 – PfM18AAP inhibition, confirmation | shares compounds with PfM18AAP inh-1 | recombinant PfM18AAP, H-Glu-NHMec fluorogenic cleavage | inhibition, % at 7.35 µM | 28% of 2,400 active | AID 2170;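 active = mean inhibition over replicate wells above the hit cutoff set for the earlier primary screen, cut at about 29% in these data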;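 also: 0% = median of test compound wells and 100% = 2 mM ZnCl2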
CTSL1 confirm – counter-screen for PFM18AAP inhibitors: confirmation of human cathepsin L inhibitors. inhibition, % at 5.96 µM. purified cathepsin L1, Z-Leu-Arg-MCA fluorescence. 2,400 tested, under 10 active. AID 2178. shares compounds with PfM18AAP inh-1;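 active = average inhibition across replicates above the hit cutoff set in the earlier primary screen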;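 also: 0% = median of test compound wells and 100% = Z-Phe-Ala-diazomethylketone 1 µM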
The depositor's hits bear a star; ? = inconclusive; · = no result given.

SMILES | EBNA-1 inhibitor | HCV NS3 hel inh | ALR H2O2 inh | PfM18AAP inh-1 | ZTA DNA inh | core dimer inh | PfM18AAP inh-2 | CTSL1 confirm
COc1cc(C(=O)O)ccc1OCc1ccncc1 | -2 | 6 | -2 | -5 | -21 | 0 | · | ·
COC(=O)c1ccccc1NCc1cc(=O)oc2cc(O)c(O)cc12 | -4 | 7 | 45 | 34* | 4 | 12 | -5 | 8
Cc1ccc(C2CC(=O)NC(SCc3ccccc3)=C2C#N)cc1 (centres undefined) | -3 | -6 | -4 | 2 | 6 | -3 | · | ·
Cc1ccc(/C=C/C(=O)Nn2cnnc2)cc1 | 1 | 0 | 5 | 41* | -8 | -8 | 51* | -6
CC(C)(C)c1ccc(O)c(N)c1 | 4 | 26 | 15 | 46* | 5 | 16 | 76* | -3
COc1ccc(NC(=O)CCc2nnc3ccc(N4CCC(C)CC4)nn23)cc1 | -4 | 13 | -11 | 6 | -13 | -7 | · | ·
CC(=O)C[C@H](O)CC(=O)[C@H]1OC(=O)[C@H](C)C/C=C\Cc2ccccc21 | · | · | -5 | · | -8 | · | · | ·
Cc1cc(N(C)N)nc(NC(=O)NS(=O)(=O)c2ccccc2Cl)n1 | -7 | -16 | -20 | 57* | 5 | 2 | 50* | 0
CCOC(=O)Nc1ccc(S(=O)(=O)Nn2cnnc2)cc1 | -5 | 0 | -11 | 41* | 2 | -1 | 47* | -1
CC(=S)/C=C1\Sc2ccccc2N1C | 9 | 0 | 83* | 37* | -8 | -1 | 5 | 5
Nc1cc(S(=O)(=O)Nc2cc(Cl)ccc2Cl)ccc1N1CCOCC1 | 4 | -5 | 13 | 7 | 8 | 6 | · | ·
Cc1cc(/C=C2\C(=N)N3C(SCc4ccccc4)=NSC3=NC2=O)c(C)n1Cc1ccccc1 | 1 | 8 | -3 | 0 | 1 | 4 | · | ·
Cc1cc(/C=N/Nc2ccc([N+](=O)[O-])cn2)c(C)n1-c1ccc(C(=O)O)cc1 | 3 | 32 | 73 | 50* | -13 | -19 | -24 | -2
Cc1cc([N+](=O)[O-])ccc1NC(=O)C[n+]1ccc(N(C)C)cc1 | 5 | 0 | -6 | -5 | 1 | -2 | · | ·
CC1(C)CC(=O)C(C(C2=C(O)CC(C)(C)CC2=O)c2ccc([N+](=O)[O-])cc2)C(=O)C1 (centres undefined) | 0 | 2 | 23 | 7 | 8 | 2 | · | ·
O=c1c2cc3c(=O)n(-c4ccccc4O)c(=O)c3cc2c(=O)n1-c1ccccc1O | 4 | 13 | 26 | 41* | 2 | 2 | -40 | 6
CCCCn1c(N)c(N(CCOC)C(=O)c2cccc(S(=O)(=O)N(C)c3ccc(C)cc3)c2)c(=O)[nH]c1=O | -4 | · | 6 | · | 1 | 0 | · | ·
CCC(=O)n1nc(NCc2ccc(OC)c(OC)c2)nc1NCc1ccc(OC)c(OC)c1 | -4 | -13 | -1 | 38* | 10 | 1 | -9 | -3
O=C(OCC(=O)N1CCCCC1)c1cc2ccccc2cc1O | -7 | 3 | -16 | 4 | -2 | 6 | · | ·
Cc1ccc(NC(=O)CCSCCc2ccccn2)cc1 | -2 | -13 | -2 | -2 | 4 | 0 | · | ·
O=C1c2ccccc2NC(c2ccc(O)c(O)c2)N1c1ccccc1Cl (centres undefined) | 10 | -4 | 100* | 57* | -1 | -11 | 56* | -2
O=[N+]([O-])c1cccc(CN2CCN(c3ncccn3)CC2)c1 | 8 | 1 | -3 | -1 | 8 | 10 | · | ·
CC(C)c1nnc(NC(=O)CSc2ncn[nH]2)s1 | -6 | 0 | -2 | 42* | 7 | 2 | 52* | 4
Cn1c(=O)c2c([nH]c(=S)n2CCCc2ccccc2)n(C)c1=O | -3 | 17 | 34 | 44* | -3 | -5 | 30* | -1
O=C(NCCc1ccc(Cl)cc1)c1cc(-c2ccccn2)nc2ccccc12 | 5 | 4 | · | 4 | 7 | 5 | · | ·
SMILES | EBNA-1 inhibitor | HCV NS3 hel inh | ALR H2O2 inh | PfM18AAP inh-1 | ZTA DNA inh | core dimer inh | PfM18AAP inh-2 | CTSL1 confirm
CC(SCC(=O)Nc1ccc(F)cc1)c1nc2ccccc2c(=O)[nH]1 (centres undefined) | 4 | 3 | 22 | 4 | -8 | -10 | · | ·
Nc1nc(Nc2cccc(Cl)c2)n[nH]1 | -6 | -9 | 41 | 43* | -11 | 0 | 7 | 2
COc1cccc(NC(=O)C(OC(=O)/C=C/c2ccc3c(c2)OCO3)c2ccccc2)c1 (centres undefined) | 13 | -10 | · | 32* | 3 | 14 | -38 | -7
CC(C)c1ccc(C(C(=O)NC2CCCC2)N(C(=O)c2csnn2)C2CC2)cc1 (centres undefined) | 1 | -10 | -4 | 1 | -21 | -5 | · | ·
O=c1cc(-c2ccc(O)c(O)c2)oc2c(C3O[C@H](CO)[C@@H](O)[C@H](O)[C@H]3O)c(O)cc(O)c12 (some centres undefined) | 3 | 14 | 99* | 68* | 7 | -16 | 45* | -1
O=c1c2cn[nH]c2[nH]c(=S)n1-c1cccc2ccccc12 | -6 | 13 | 22 | 51* | 12 | -6 | 4 | 2
CCOC(=O)c1sc(N(Cc2ccccc2)C(=O)CSc2ncn[nH]2)nc1C | 0 | -3 | · | 90* | -6 | -2 | -36 | -3
Cc1cccc(C)c1OCC(=O)N(Cc1ccc(Cl)cc1)C1CCS(=O)(=O)C1 (centres undefined) | 2 | 0 | -6 | -5 | 16 | 3 | · | ·
CSc1cccc(NC(=O)CN(Cc2ccc(Cl)cc2)S(C)(=O)=O)c1 | 4 | -12 | -9 | -6 | 3 | 1 | · | ·
Cc1ccc(S(=O)(=O)N[C@H](C(=O)OCC(=O)NC(=O)C2CCCCC2)C(C)C)cc1 | · | · | 2 | · | · | · | · | ·
CCN(CC)S(=O)(=O)c1cc([N+](=O)[O-])ccc1NNC(=O)Nc1ccccc1OC | -8 | 1 | -6 | 56* | 8 | 8 | 13 | 4
O=C(/C=C/c1cccs1)N1CCN(c2ccc(O)cc2)CC1 | -14 | 14 | 99* | 45* | -12 | -1 | -10 | 5
COc1ccccc1C1C(C(C)=O)=C(O)C(=O)N1c1ccc(O)cc1 (centres undefined) | 2 | -1 | 7 | 4 | 8 | 8 | · | ·
NS(=O)(=O)c1ccc(NC(=S)N2CCN(C(=O)C3CCCO3)CC2)cc1 (centres undefined) | -6 | -1 | 2 | 47* | 0 | 3 | 1 | 1
COC(=O)c1ccc(CS(=O)(=O)c2ccc(F)cc2)o1 | 0 | 9 | -2 | -4 | -14 | -2 | · | ·
CC(C)(CNC(=O)c1cccc(NS(=O)(=O)c2ccc(Br)cc2)c1)N1CCOCC1 | 3 | -27 | -1 | 1 | -7 | 2 | · | ·
Oc1ccc(-c2nc3ccc4ccccc4c3c3c2CCC3)cc1O | -4 | -7 | 9 | 47* | -2 | 8 | 32* | -1
CCc1nc2sccc2c(=O)[nH]1 | 1 | 6 | · | 3 | -13 | -5 | · | ·
Nc1ccc(Cc2ccc(N)c(C(=O)O)c2)cc1C(=O)O | -6 | 0 | 4 | -4 | -6 | -4 | · | ·
CCN(CC)S(=O)(=O)c1cc([N+](=O)[O-])ccc1NNC(=O)Nc1ccc(F)cc1 | -2 | 0 | -3 | 37* | 9 | 1 | 29* | 4
O=c1[nH]c2ccccc2c(O)c1O | 8 | 3 | · | 46* | 0 | -13 | 5 | -3

Bioassay records deposited in PubChem BioAssay by several laboratories.
